How the values were obtained:
[1] = test system: Plasmodium vivax; test: Antimalarial activity against liver stage Plasmodium vivax schizont infected in human hepatocytes preincubated for 5 to 10 days followed by compound addition and measured after 12 days post infection by immunofluorescence staining based assay; assay type: functional, organism-based; settings: hepatocyte
Procedure, shortened: (§1)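 Primary human hepatocytes seeded at 18 000 per collagen-coated well. Two days later, infected with sporozoites from mosquitoes fed P. vivax patient blood (Cambodia) 18 days earlier; a different isolate was used per experiment. Radical-cure mode: treated days 5–7 post-infection. Day 12: fixed, anti-PvUIS4 immunofluorescence, high-content imaging. Nigericin and 0.1% DMSO controls. Duplicate wells; two independent experiments.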

[2] = Selectivity index, ratio of CC50 for human HepG2 cells to EC50 for asexual blood stage Plasmodium falciparum W2; assay type: toxicity; settings: read-out: Ratio CC50/EC50
[3] = Selectivity index, ratio of CC50 for primary human hepatocytes to EC50 for liver stage Plasmodium vivax schizont infected in human hepatocytes; assay type: toxicity, cell-based; settings: read-out: Ratio CC50/EC50
[4] = test system: Plasmodium falciparum; test: Antimalarial activity against asexual blood stage Plasmodium falciparum W2 incubated for 72 hrs by Hoechst 33342 staining based assay; assay type: functional, organism-based
Procedure, shortened: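 P. falciparum W2 ring stages plated at 2% parasitemia and 0.75% hematocrit. Cells allowed to settle, then dosed by pin transfer from a 12-point 1:3 dilution series made from 1000× DMSO stocks. Artemisinin was the positive control and 0.1% v/v DMSO the negative. After 72 h: fixed, Hoechst 33342 DNA stain, high-content imaging. EC50 fitted per run from duplicate wells; three independent experiments.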

[5] = test system: Plasmodium vivax; test: Antimalarial activity against liver stage Plasmodium vivax hypnozoite infected in human hepatocytes preincubated for 5 to 10 days followed by compound addition and measured after 12 days post infection by immunofluorescence staining based assay; assay type: functional, organism-based; settings: hepatocyte; procedure, shortened: as §1
[6] = Cytotoxicity against human HepG2 cells incubated for 72 hrs by Hoechst 33342 staining based assay; assay type: toxicity, cell-based
Procedure, shortened: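 HepG2 cells, 2000 per collagen-coated well, treated the following day by pin transfer from a 12-point 1:3 dilution series (1000× DMSO stocks). Puromycin positive control; 0.1% v/v DMSO negative. After 72 h: fixed, Hoechst 33342 nuclear stain, high-content imaging. CC50 fitted per run from duplicate wells; three independent experiments.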

[7] = Cytotoxicity against human primary hepatocytes; assay type: toxicity, cell-based, Hepatocyte
Procedure, shortened: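 Host primary human hepatocytes (18 000 per collagen-coated well) in the P. vivax liver-stage radical-cure cultures. Compound given days 5–7 post-infection from a 12-point 1:3 dilution series; fixed at day 12 and imaged by high-content imaging. 0.1% DMSO negative control. CC50 fitted per run from duplicate wells; two independent experiments.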

[8] = Selectivity index, ratio of CC50 for primary human hepatocytes to EC50 for liver stage Plasmodium vivax hypnozoite infected in human hepatocytes; assay type: toxicity, cell-based; settings: read-out: Ratio CC50/EC50

**Q.** What does the source list for `CC1=CC[C@@]23COC(=O)[C@@H](O)[C@H](C)CCOC(=O)/C=C/C=C\C(=O)O[C@@H]4C[C@@H](O[C@@H]2C1)[C@@]1(CO1)[C@]43C`?
**A.** EC50 [1]: 0.00407 µM; pEC50 [1]: 8.39; selectivity ratio [2]: 7.95; selectivity ratio [3]: 77.7; EC50 [4]: 0.00045 µM; pEC50 [4]: 9.35; EC50 [5]: 0.0309 µM; pEC50 [5]: 7.51; CC50 at 72 h ([6]; read-out: CC50): 0.00355 µM; CC50 at 72 h ([6]; read-out: pCC50 (converted)): 0.00355 µM; CC50 ([7]; read-out: CC50): 0.316 µM; CC50 ([7]; read-out: pCC50 (converted)): 0.316 µM; selectivity ratio [8]: 10.1

**Q.** What does the source list for `CC(=O)OC[C@]12CCC(C)=C[C@H]1O[C@@H]1[C@H](O)[C@@H](OC(C)=O)[C@@]2(C)[C@]12CO2` (single isomer, unassigned)?
**A.** pEC50 [1]: 7.87; selectivity ratio [2]: 4.43; selectivity ratio [3]: 28.7; pEC50 [4]: 8.21; pEC50 [5]: 7.44; selectivity ratio [8]: 10.7

**Q.** For `CO[C@@H]1C[C@@H](C[C@H]2CC[C@H](C)[C@H]([C@@H](C)C(=O)O)O2)O[C@]2(O[C@](C)([C@H]3CC[C@@](C)([C@@H]4O[C@@H]([C@H]5O[C@@](O)(CO)[C@H](C)C[C@@H]5C)C[C@@H]4C)O3)C[C@H]2C)[C@@H]1C` [NIGERICIN], which selectivity ratio [3] is on record?
**A.** Its selectivity ratio is > 38.9.

**Q.** What about the CC50 ([7]; read-out: pCC50 (converted)) of the same compound?
**A.** Its CC50 is 0.2 µM.

**Q.** What about the selectivity ratio [8] of the same compound?
**A.** Its selectivity ratio is > 16.3.

**Q.** With `COc1ccc(C[C@H](N)C(=O)N[C@H]2[C@@H](O)[C@H](n3cnc4c(N(C)C)ncnc43)O[C@@H]2CO)cc1` [PUROMYCIN] as the compound, how does the selectivity ratio [3] read?
**A.** Its selectivity ratio is < 1.

**Q.** What about the selectivity ratio [8] of the same compound?
**A.** Its selectivity ratio is 2.25.

**Q.** With `CC1=C[C@H]2O[C@@H]3C[C@@H](O)[C@](C)([C@@]2(CO)CC1)[C@@]31CO1` as the compound, how does the EC50 [1] read?
**A.** Its EC50 is > 10 µM.

**Q.** What about the pEC50 [1] of the same compound?
**A.** Its pEC50 is < 5.

**Q.** What about the EC50 [4] of the same compound?
**A.** The EC50 was > 4.37 µM.

**Q.** And the pEC50 [4]?
**A.** Its pEC50 is < 5.36.

**Q.** And the EC50 [5]?
**A.** The EC50 was > 3.31 µM.

**Q.** And the pEC50 [5]?
**A.** Its pEC50 is < 5.48.
